How the values were obtained:
[1] = system: MBP-sAnk1_29–155 / GST-Obsc6316–6345; set-up: species or system rat; settings: binding to GST-Obsc6316–6345
Procedure, shortened: (§1)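 Each GST-obscurin fusion was expressed in BL21* pLysS cells (1 mM IPTG, 4 h), affinity-purified, and captured by anti-GST on a CM5 SPR chip. 1 µM MBP-sAnk1 was pre-mixed with synthetic 6316–6345 or 6231–6260 oligopeptide at varying relative molar amounts, then flowed over the chip. Inhibition constant = reciprocal of the peptide:sAnk1 concentration ratio blocking maximal binding by 50%.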

MBP-sAnk1_29–155 [2] = test: SPR direct binding of GST-obscurin constructs to MBP-sAnk1; set-up: species or system rat; settings: GST fusion constructs vs MBP-sAnk1_29–155
Procedure, shortened: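 GST-obscurin constructs, expressed in BL21* pLysS cells (1 mM IPTG, 4 h) and affinity-purified, were captured by anti-GST on a CM5 chip. MBP-sAnk1 was applied over a wide concentration range. Signal from a GST-only chip and a buffer blank was subtracted. Kinetic rate constants and KD came from 1:1 binding model fits.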

[3] = system: MBP-sAnk1_29–155 / GST-Obsc6231–6260; assay type: binding, rat; settings: for molar excess of peptide over sAnk1 needed to inhibit binding by 50%: binding of GST-Obsc6231–6260 construct to sAnk1, 1 µM MBP-sAnk1, SPR
Procedure, shortened: as §1

MBP-sAnk1_29–155 [4] = test: SPR competition, oligopeptide inhibition of MBP-sAnk1 binding; set-up: species or system rat; settings: binding of MBP-sAnk1_29–155 to either GST-Obsc6316–6345 or GST-Obsc6231–6260

Substance: Obsc6316–6345 oligopeptide: synthetic oligopeptide containing obscurin residues 6316–6345 (GAAWPGAGTGELLWDVHSHVVRETTQRTYT; UniProt Q5VST9 6316-6345, looked up, fragment)
- Ratio of inhibition constants, 6316–6345 to 6231–6260 oligopeptide [1]: 3.00
- binding to sAnk1 by SPR (in words) (MBP-sAnk1_29–155 [2]): no significant difference in binding between Obsc6316–6436 and Obsc6316–6345
- molar excess of peptide over sAnk1 needed to inhibit binding by 50% [3]: ~ 2 fold molar excess
- Ratio of inhibition constants, 6316–6345 to 6231–6260 oligopeptide ([3]; binding to GST-Obsc6231–6260): 3.29
- relative inhibition of binding vs 6231–6260 oligopeptide (MBP-sAnk1_29–155 [4]): ~ 3 fold

Substance: Obsc6231–6260 oligopeptide: synthetic oligopeptide containing obscurin residues 6231–6260
- molar excess of peptide over sAnk1 needed to inhibit binding by 50% [3]: ~ 6 fold molar excess
